Source: PubChem (Johns Hopkins Ion Channel Center)
The list is not random: actives were taken first. Their share in the collection is about 2.9%.
TRPC4 act: activators of mouse TRPC4 channel. Q9QUQ5. HEK293 TRPC4beta/mu-opioid, Fluo4 calcium fluorescence; active compounds read high. B-score at 10 µM. 310,000 compounds, 0.49% hits;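 active = B-score above 5 SD of library B-scores, and initial fluorescence ratio not above library mean plus 5 SD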;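 also: positive B-score marks a calcium rise read as TRPC4 activation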
Target sequence (Q9QUQ5 whole entry, looked up): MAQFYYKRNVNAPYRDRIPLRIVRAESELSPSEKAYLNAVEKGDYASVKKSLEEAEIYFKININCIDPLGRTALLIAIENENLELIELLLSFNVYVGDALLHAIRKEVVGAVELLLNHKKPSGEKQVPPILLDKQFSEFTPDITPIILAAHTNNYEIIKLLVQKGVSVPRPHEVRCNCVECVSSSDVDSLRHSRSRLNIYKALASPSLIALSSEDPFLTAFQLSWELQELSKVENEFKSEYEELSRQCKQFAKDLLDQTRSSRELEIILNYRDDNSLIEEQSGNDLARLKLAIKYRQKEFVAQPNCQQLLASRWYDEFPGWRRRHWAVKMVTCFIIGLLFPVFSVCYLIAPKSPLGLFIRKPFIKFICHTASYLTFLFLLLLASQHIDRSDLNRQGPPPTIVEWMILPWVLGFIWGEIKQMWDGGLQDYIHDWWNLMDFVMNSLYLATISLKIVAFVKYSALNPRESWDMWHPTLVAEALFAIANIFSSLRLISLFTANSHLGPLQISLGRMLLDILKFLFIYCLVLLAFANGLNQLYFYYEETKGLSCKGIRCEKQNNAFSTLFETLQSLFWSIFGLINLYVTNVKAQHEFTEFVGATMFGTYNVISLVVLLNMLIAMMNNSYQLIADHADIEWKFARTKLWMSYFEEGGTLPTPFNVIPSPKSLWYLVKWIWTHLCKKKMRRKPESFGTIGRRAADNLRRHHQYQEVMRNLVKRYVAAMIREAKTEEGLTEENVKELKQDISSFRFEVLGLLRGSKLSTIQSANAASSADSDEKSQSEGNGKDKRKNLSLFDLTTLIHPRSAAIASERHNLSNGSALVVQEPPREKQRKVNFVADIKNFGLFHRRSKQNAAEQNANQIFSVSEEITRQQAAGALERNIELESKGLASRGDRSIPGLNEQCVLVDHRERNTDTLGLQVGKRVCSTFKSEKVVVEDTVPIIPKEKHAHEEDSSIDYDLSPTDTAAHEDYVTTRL
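System: HEK293 cells stably co-expressing mouse TRPC4beta and mu-opioid receptor; Schedule: Fluo4 dye loading 45 min at room temperature, 110 s recording; Detection: Fluo4 fluorescence, kinetic; Evaluation: B-scored integrated calcium fluorescence ratio; Controls: buffer (low) and maximal DAMGO (high).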
TRPC4 block: TRPC4 (mouse) channel inhibition; HEK293 TRPC4beta/mu-opioid, DAMGO-evoked Fluo4 calcium flux; active compounds read low; Q9QUQ5; 300,000 compounds, 0.39% hits; B-score at 10 µM;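 active = B-score over 3 SD under the library average, no early fluorescence shift, positive overall ratio signal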
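Assay system: HEK293 cells with stable TRPC4beta plus mu-opioid receptor expression. Dosing: single dose. Measured by: Fluo4 Ca2+ flux fluorescence. Also added: DAMGO in two steps, submaximal then maximal. Read-out: B score from integrated Fluo4 fluorescence ratio.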
Kir21 block: inhibitors of mouse Kir2.1 inward-rectifier potassium channel. 310,000 compounds, 0.85% hits. B-score at 10 µM. P35561. AID 1672. HEK293-Kir2.1, FluxOR thallium flux fluorescence; active compounds read low;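 active = fluorescence ratio B-score at or below minus 3 SD of library scores, with starting-brightness B-score within 2 SD, cut at about -4.2 in these data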;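 also: channel flux triggered by added potassium and thallium sulfate stimulus; B-score of peak minus minimum fluorescence over baseline after thallium stimulus; more negative B-score means stronger Kir2.1 block with less thallium influx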
TRPC6 inhibitor: blocks the mouse TRPC6 cation channel; B-score at 10 µM; HEK293-TRPC6, membrane potential dye, ACh-evoked depolarization; active compounds read low; 310,000 compounds, 1.1% hits; Q61143;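 active = B-score under library mean minus 3 SD, initial fluorescence not abnormally high, positive integrated signal ratio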;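 also: B-score derived from integrated fluorescence ratio over the kinetic read; more negative B-score means stronger inhibition of depolarization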
TRPC6 act: activates the mouse TRPC6 cation channel | Q61143 | HEK293-TRPC6 membrane potential dye fluorescence; active compounds read high | B-score at 10 µM | 310,000 compounds, 0.13% hits | AID 2550;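 active = B-score of the integrated fluorescence ratio above library mean plus 3 SD, and starting fluorescence ratio within library mean plus 5 SD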;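 also: higher score means more depolarization so channel activation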
TRPC4 potent: allosterically enhances the mouse TRPC4 cation channel | HEK293 TRPC4beta/mu-opioid, DAMGO EC20, Fluo-4 Ca2+ flux; active compounds read high | 310,000 compounds, 0.42% hits | B-score at 10 µM;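 active = B-score of calcium response area above 5 SD of library B-scores, with initial fluorescence ratio within 5 SD of library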
TRPC4 spec 2: mouse TRPC4 off-target activity of TRPC6 inhibitors, second screen; HEK293 TRPC4/MOR, membrane potential dye fluorescence; channel activated by saturating DAMGO dose; shares compounds with TRPC6 inhibitor; 920 compounds, 42% hits; inhibition, % at 10 µM;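 active = compounds whose fluorescence signal differed from control wells by over 3 SD, either direction, in both duplicate plates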
TRPC4 spec: tests whether TRPC6 inhibitors also affect mouse TRPC4 | shares compounds with TRPC6 inhibitor | HEK293 TRPC4/mu-opioid, membrane potential fluorescence | AID 2777 | 920 compounds, 61% hits | activity change, negative = inhibition, % at 10 µM;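 active = rise or fall in signal beyond 3 SD of buffer-only wells in both replicate plates, either sign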;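 also: integrated kinetic ratio of fluorescence range over baseline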
HEK293 MPD ctr 2-1: second counter-screen for TRPC6 inhibitors: parental HEK293 cells | 920 compounds, 31% hits | parental HEK293 membrane potential dye fluorescence; maximal acetylcholine challenge after compound addition | signal change vs control, % at 10 µM | AID 2779 | shares compounds with TRPC6 inhibitor;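 active = membrane potential signal moving either way by over 3 SD of the maximum-effect control, in both duplicate plates, meaning non-specific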
HEK293 MPD ctr-1: parental HEK293 nonspecific activity of TRPC6 inhibitors. shares compounds with TRPC6 inhibitor. parental HEK293 membrane potential dye fluorescence. membrane potential signal change, % at 10 µM. 920 compounds, 60% hits. AID 2780;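 active = membrane potential signal shifting up or down by more than 3 SD of buffer-only wells, on both duplicate plates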
HEK293 MPD ctr-2: parental HEK293 nonspecific activity of TRPC6 modulators; shares compounds with TRPC6 inhibitor; membrane potential signal change, % at 10 µM; membrane potential dye fluorescence; 2,400 compounds, 51% hits;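 active = membrane potential signal moves up or down beyond 5 SD from buffer-only wells, on both duplicate plates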
HEK293 MPD ctr 2-2: parental HEK293 nonspecific activity of TRPC6 modulators, second screen. shares compounds with TRPC6 inhibitor. membrane potential dye fluorescence; after compound, maximal acetylcholine stimulation. inhibition, % at 10 µM. 2,400 compounds, 14% hits. AID 488926;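 active = membrane potential signal drops by more than 5 SD from the mean control signal, in both duplicate plates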
TRPC4 ctr mod: mouse TRPC4 off-target activity of TRPC6 modulators | shares compounds with TRPC6 inhibitor | HEK293 TRPC4/mu-opioid, membrane potential fluorescence | percent change from control (negative = decrease, positive = increase), % at 10 µM | 2,400 compounds, 69% hits | AID 488927;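 active = membrane potential signal moved up or down beyond 5 SD of buffer control wells, in both duplicate plates, actives on both sides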
TRPC4 ctr inh 2: second selectivity test of TRPC6 modulators against mouse TRPC4. shares compounds with TRPC6 inhibitor. HEK293 TRPC4/mu-opioid, membrane potential dye fluorescence; stimulated with maximal-effect DAMGO. inhibition, % at 10 µM. 2,400 compounds, 55% hits;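 active = drop in membrane potential signal beyond 5 SD of the control wells in both duplicate plates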;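 also: TRPC4 counter screen for TRPC6 hits run under conditions tuned for TRPC6 not TRPC4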
TRPC6 inh conf: confirmation of mouse TRPC6 inhibitors. 3,300 compounds, 43% hits. AID 488960. shares compounds with TRPC6 inhibitor. inhibition, % at 10 µM. HEK293-TRPC6, membrane potential dye, ACh-evoked depolarization;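 active = fluorescence ratio falls more than 5 SD below the full-stimulation control mean, in both duplicate runs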;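 also: integrated fluorescence ratio of peak minus minimum over baseline after agonist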
TRPC6 act confirm: confirmation of mouse TRPC6 activators. HEK293-TRPC6 membrane potential dye fluorescence, FDSS. shares compounds with TRPC6 inhibitor. activation, % at 10 µM. 2,800 compounds, 11% hits;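 active = ratio signal rise beyond 5 SD above unstimulated control wells' mean, seen in both duplicate runs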
Numbers stand for hits; n = inactive; x = no result shown; ! = not active in a repeat.

SMILES	TRPC4 act	TRPC4 block	Kir21 block	TRPC6 inhibitor	TRPC6 act	TRPC4 potent	HEK293 MPD ctr-2	HEK293 MPD ctr 2-2	TRPC4 ctr mod	TRPC4 ctr inh 2	TRPC6 inh conf	TRPC6 act confirm	others
CCCCCSc1cc(OC)c(CCNC)cc1OC	n	n	-8.94	-6.03	n	n	n	n	12.5%	28.5%	n	n
CC(C)(C#CC(=O)O)OOC(c1ccccc1)(c1ccccc1)c1ccccc1	n	n	n	n	n	n	x	x	x	x	x	x
Cc1nc2ccccc2c(=O)n1-c1ccc(-c2ccccc2)cc1	n	n	n	n	n	n	x	x	x	x	x	x
CN(N)N=Nc1nc2c([nH]1)c(=O)n(C)c(=O)n2C	n	n	n	n	n	n	x	x	x	x	x	x
CCCCc1ccc2[nH]cc(CCN)c2c1	n	n	n	-5.2	n	n	n	n	n	47%	50%	n
CCCNC(=O)c1c(N)n(CC2CCCO2)c2nc3ccccc3nc12 (stereo not given)	n	n	n	n	n	n	x	x	x	x	x	x
C[N+]1(C)[C@@H]2CC[C@H]1CC(OC(=O)C(c1ccccc1)c1ccccc1)C2 (stereo not given in full)	n	n	n	-5.32	n	n	n	91.0%	n	n	96.0%	n
CCOC(=O)c1c(-n2c(C)cc(/C=C3/C(=O)NC(=O)N(CC)C3=O)c2C)sc2c1CCCC2	n	n	n	n	n	n	x	x	x	x	x	x
COc1cc(C(O)CNC(C)C)cc(F)c1OC (stereo not given)	n	n	n	n	n	n	x	x	x	x	x	x
CSc1ncc(CN2CCCC(C(=O)c3ccccc3SC)C2)cn1 (stereo not given)	n	n	n	n	n	n	x	x	x	x	x	x
OC(CN1CCOCC1)c1csc2ccccc12 (stereo not given)	n	n	n	n	n	n	x	x	x	x	x	x
CC(=O)OCC[N+](C)(C)C	125	n	n	-7.9	15!	n	133%!	66%!	44%	n	70%	124%	TRPC4 spec 2=n;TRPC4 spec=37%;HEK293 MPD ctr 2-1=n;HEK293 MPD ctr-1=4.2%
OC(c1ccccc1)(c1ccccc1)C1CN2CCC1CC2 (stereo not given)	n	n	n	-7.9	n	n	x	x	x	x	n	n	TRPC4 spec 2=n;TRPC4 spec=n;HEK293 MPD ctr 2-1=n;HEK293 MPD ctr-1=n
CN1CCC(OC(=O)C2c3ccccc3Oc3ccccc32)CC1	n	n	n	-6.8	n	n	x	x	x	x	67%	x	TRPC4 spec 2=n;TRPC4 spec=4.7%;HEK293 MPD ctr 2-1=n;HEK293 MPD ctr-1=8.4%
